Rows were chosen to be rich in hits. Some 2.6% of all compounds tested hit in one or more screens of this group.
miR122 inh: blocks miR-122 activity in Huh7 sensor cells. Huh7 miR-122 Renilla luciferase sensor, 48 h; neutral wells = 0, positive control = 100. activation (reporter increase), % at 12.5 µM. hit rate 0.3% among 340,000. AID 602342;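 active = mean replicate activation score at least 90 and every replicate individually at or above 90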;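 note: higher luciferase means less miR-122 activity so hits act as miR-122 inhibitors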
Vif imaging: blocks HIV Vif function | HEK293T cells, Vif self-association by quenched fluorescence, imaging, 24 h | inhibition, % at 7.49 µM | hit rate 0.35% among 340,000 | AID 602346; in the data active = inhibition above about 50%, passing the limit was not always enough
rRNA inh HTS: inhibitors of bacterial rRNA selective over humanized ribosomes | E. coli WT GFP vs humanized-ribosome RFP mutants, fluorescence, 24 h; hits give low values; DMSO median 0, no signal -100 | GFP signal change (wild-type ribosome), % (test concentration not listed) | hit rate 1.6% among 350,000;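 active = significant combined selectivity score with lowered wild-type GFP, culture density cut under 30%, mutant RFP and density less affected; inactive = any of these conditions unmet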
S100A4 MyoIIA: inhibitors of human S100A4 binding to myosin IIA peptide; inhibition, % at 10.7 µM; hit rate 0.14% among 360,000; AID 652163; S100A4/TAMRA-MyoIIA peptide fluorescence polarization;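 active = mean inhibition of at least 70% across replicates, with every replicate also reaching that level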
Target sequence (P26447 whole entry, looked up): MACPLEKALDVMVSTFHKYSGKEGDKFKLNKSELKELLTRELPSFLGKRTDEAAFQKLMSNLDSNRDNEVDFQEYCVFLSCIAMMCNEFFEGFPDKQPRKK
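Test system: S100A4 monomer protein. Medium: HEPES buffer with Ca2+, pH 7.2. Reagent: fluorescent myosin IIA peptide, 5 nM. Compound dosing: single-point compound testing. Timing: 5 min between mix addition and reading. Benchmarks: DMSO neutral and TFP positive wells.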
HIV Env fusion: HIV envelope-mediated fusion inhibition. HeLa-JRFL Env/CEM21 cell fusion, luciferase. inhibition, % at 12.3 µM. hit rate 1.1% among 360,000. AID 651610;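 active = mean replicate inhibition score of at least 50 and every replicate individually at or above 50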;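 note: 0% = plate neutral controls and 100% = maraviroc near 300 nM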
FN deposit inh: fibronectin deposition inhibition. AH1F fibroblasts, Alexa488-fibronectin deposition fluorescence, overnight. inhibition, % at 12.6 µM. hit rate 0.086% among 350,000;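 active = mean inhibition across replicates of 30% or more, regardless of how many single replicates reach that level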;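 note: positive control wells lacked labelled fibronectin entirely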
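material = AH1F fibroblast monolayer depositing Alexa488-labelled fibronectin into matrix | amount = 10000 AH1F cells/well | buffer or medium = DMEM plus 2% serum, read in PBS | incubation = 1 h cell adhesion before compound, then overnight fibronectin incubation | detection = fluorescence at 485 nm excitation, 525 nm emission | evaluation = percent inhibition as loss of matrix-bound fibronectin fluorescence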
Starred values were filed as active, the others as inactive; [ ] = remark or other dose.

For COc1ccccc1NC(=O)N[C@@H]1CC[C@@H](CCn2cc(-c3cccnc3)nn2)O[C@H]1CO the results were miR122 inh -18.2[16.7 µM], rRNA inh HTS -0.3, S100A4 MyoIIA 3.5, HIV Env fusion -1.1[16.7 µM] and FN deposit inh -5.4.
`CC(=O)Nc1ccc2c(c1)C(=O)N(C)C[C@@H](C)[C@@H](CN(C)S(C)(=O)=O)O2` gave rRNA inh HTS 0.8 and FN deposit inh -16.5.
O=C(Nc1ccc2c(c1)OCCO2)C1CCN(S(=O)(=O)c2ccccc2)CC1 was read as miR122 inh 177.1*, rRNA inh HTS -16.6, S100A4 MyoIIA -12.1, HIV Env fusion 10.6 and FN deposit inh 0.6.
`Cc1ccc(OC(C)C(=O)Nc2ccc(C)c(S(=O)(=O)Nc3ccc(C)cc3C)c2)cc1` (stereo unspecified) gave miR122 inh 195.7*, Vif imaging -5.3, HIV Env fusion 12.8 and FN deposit inh -4.2.
Screening CC(=O)N[C@H]1C=C[C@@H](CC(=O)NCc2ccc(Cl)cc2)O[C@H]1CO returned rRNA inh HTS 1.0, S100A4 MyoIIA 5.5 and HIV Env fusion -5.9[16.7 µM].
`C[C@@H]1CN([C@H](C)CO)C(=O)Cc2cc(NC(=O)Nc3ccc4c(c3)OCO4)ccc2O[C@@H]1CN(C)C(=O)Nc1cccc2ccccc12` gave miR122 inh 128.6*[16.7 µM], rRNA inh HTS 0.1, S100A4 MyoIIA 3.1, HIV Env fusion 11.5[16.7 µM] and FN deposit inh -6.0.
Screening CC=Cc1ccc2n(c1=O)C[C@@H]1[C@@H](CO)[C@H](C(=O)NCCc3cn(C)cn3)[C@H]2N1C(=O)C1CC1 (mixture of isomers) returned miR122 inh 1.7[16.7 µM], rRNA inh HTS 2.2 and S100A4 MyoIIA -1.9.
CN(C)CCNc1oc(-c2ccccc2F)nc1C#N was read as miR122 inh 6.8, Vif imaging 7.5, rRNA inh HTS 7.8, S100A4 MyoIIA -0.8, HIV Env fusion -10.2 and FN deposit inh 3.3.
For CCCC(=O)Nc1ccc2c(c1)OC[C@H](C)NC[C@H](C)[C@H](OC)CN(C)C2=O the results were rRNA inh HTS -1.1, S100A4 MyoIIA 100.9*, HIV Env fusion 3.6[16.7 µM] and FN deposit inh -5.2.
`COc1ccc2c3c(n(C)c2c1)[C@@H](CO)N(CC1CC1)CC31CN(C(=O)Nc2ccccc2)C1` gave rRNA inh HTS -2.8 and S100A4 MyoIIA -25.1.
For C[C@@H]1CN([C@@H](C)CO)C(=O)c2cccc(NC(=O)c3ccc(-c4nccs4)cc3)c2O[C@@H]1CN(C)S(=O)(=O)c1cn(C)cn1 the results were miR122 inh -1.3[16.7 µM], rRNA inh HTS 2.1, S100A4 MyoIIA 5.8, HIV Env fusion 10.5[16.7 µM] and FN deposit inh 2.6.
Screening CC(=O)N1CCc2cc(S(=O)(=O)NCCCN3CCN(Cc4ccccc4)CC3)ccc21 returned miR122 inh 301.6*, HIV Env fusion -3.1 and FN deposit inh 11.6.
For C[C@@H]1CCCCO[C@@H](CN(C)C(=O)Nc2ccccc2)[C@@H](C)CN([C@@H](C)CO)C(=O)c2cc(NC(=O)NC3CCCCC3)ccc2O1 the results were miR122 inh -0.4[16.7 µM], rRNA inh HTS 6.6, S100A4 MyoIIA 2.2, HIV Env fusion -14.0[16.7 µM] and FN deposit inh 0.4.
Cc1c(CCOC(=O)c2ccccc2)sc[n+]1CC(=O)c1ccc(Br)cc1 was read as miR122 inh -0.7, Vif imaging 2.6, rRNA inh HTS -47.9* and S100A4 MyoIIA -5.1.
NC(=O)CC(NC(=O)c1ccc(Br)cc1)c1ccc(NC2CCCCCC2)c([N+](=O)[O-])c1 (stereo unspecified) was read as Vif imaging 70.5*, rRNA inh HTS 9.2, S100A4 MyoIIA 11.7, HIV Env fusion -22.4 and FN deposit inh 2.0.
For CO[C@H]1CN(C)C(=O)c2ccc(NC(C)=O)cc2OC[C@H](C)N(C(=O)CC2CC2)C[C@H]1C the results were miR122 inh -25.3[16.7 µM], rRNA inh HTS 0.9, HIV Env fusion -1.2[16.7 µM] and FN deposit inh 2.2.
For O=C(NCC[C@@H]1CC[C@H](NS(=O)(=O)c2ccc(F)cc2)[C@@H](CO)O1)c1ccccc1F the results were rRNA inh HTS -1.4 and S100A4 MyoIIA -4.5.
For Cc1nnc(NS(=O)(=O)c2ccc(N=Nc3ccc(N)nc3N)cc2)s1 the results were Vif imaging 2.7, rRNA inh HTS 2.2, S100A4 MyoIIA 2.5, HIV Env fusion 3.6 and FN deposit inh -6.6.

Screening results: PubChem, Broad Institute
